We go through 12 molecules from ChEMBL document CHEMBL4052646, “Synthesis of nοvel artemisinin dimers with polyamine linkers and evaluation of their potential as anticancer agents” (Bioorg Med Chem, 2017).

Each structure is given as a SMILES string. Activity calls are given as the source filed them. No cut-off for these calls is given here.

Assay [1] deals with MCF7. As to the kind of experiment: Cytotoxicity against human MCF7 cells assessed as reduction in cell number at 10 uM cotreated with spermidine after 48 hrs by MTT assay. The assay is classed as functional, cell-based. Summed up:
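MCF7 cells given the conjugate, the unconjugated artemisinin derivative, spermidine, or the derivative plus spermidine, each at 10 µM, for 48 h. Cell number measured by MTT at 490 nm after formazan solubilisation in acidified isopropanol. Reported as mean ± S.E.M. relative to untreated cells.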

The test system of assay [2] is MCF7. As to the kind of experiment: Cytotoxicity against human MCF7 cells assessed as reduction in cell number after 48 hrs by MTT assay. The assay is classed as functional, cell-based. To be noted: for IC50: MCF7, 48 h. Summed up: (§1)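 Cells seeded at 10×10^3 (MCF7) or 15×10^3 (HUVEC, primary from umbilical cords, passages 2-3) per well, exposed to agents at different concentrations up to 10 µM for 48 h. MTT added at 1/10 medium volume, 2 h at 37°C, formazan dissolved in acidified isopropanol, absorbance read at 490 nm. Confirmed by haemocytometer counts. IC50 and maximal percent decrease interpolated from graphs. Mean ± S.E.M. versus untreated cells.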

Assay [3] relates to MCF7. Briefly: Cytotoxicity against human MCF7 cells assessed as reduction in cell number at 10 uM after 48 hrs by MTT assay. It counts as functional. The gist of the method: as §1
Another assay deals with Chorioallantoic membrane. Briefly: In vivo antiangiogenic activity in Leghorn chicken embryo chorioallantoic membrane assessed as decrease in total vessel length at 10 nmol/egg after 48 hrs relative to control. Also noted: scale not given: the % may be the effect or the level left. It counts as functional, Gallus gallus. Summed up: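 Windows opened in fertilized Leghorn eggs on day 4. On day 9, agent in 20 µl PBS applied to 1 cm² of CAM inside a plastic ring. After 48 h at 37°C, CAMs fixed in situ, excised and air-dried. Total vessel length measured by image analysis as percent change versus control. At least three experiments, 10–20 eggs per point.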

The test system of assay [4] is HUVEC. As to the kind of experiment: Cytotoxicity against HUVEC assessed as reduction in cell number after 48 hrs by MTT assay. The assay is classed as functional, cell-based. To be noted: Homo sapiens. The gist of the method:
as §1

The test system of assay [5] is HUVEC. As to the kind of experiment: Cytotoxicity against HUVEC assessed as reduction in cell number at 10 uM after 48 hrs by MTT assay. It counts as functional, Homo sapiens. The gist of the method: as §1
Assay [6] has as its system MCF7. Briefly: Induction of ROS production in human MCF7 cells after 4 to 6 hrs by carboxy-H2DCFDA dye based fluorescence assay. The assay is classed as functional, cell-based. Summed up:
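MCF7 cells seeded at 15×10^3/well, exposed to agents 24 h later for 4 h. After PBS washes, cells loaded with 50 µM carboxy-H2DCFDA for 15 min in the dark. Fluorescence read at excitation 492–495 nm and emission 517–527 nm.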

For assay [7], the system named is MCF7. As to the kind of experiment: Induction of apoptosis in human MCF7 cells at 10 uM after 48 hrs by Annexin V-FITC/PI staining based flow cytometry. The assay is classed as functional, cell-based.
Assay [8] has as its system MCF7. Briefly: Induction of necrosis in human MCF7 cells at 10 uM after 48 hrs by Annexin V-FITC/PI staining based flow cytometry. It counts as functional, cell-based.
Assay [9] relates to MCF7. As to the kind of experiment: Decrease in pleiotrophin secretion in conditioned media of human MCF7 cells at 10 uM after 24 hrs by Western blot analysis. The assay is classed as functional, cell-based. The gist of the method:
(§2)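 MCF7 cells treated with 10 µM agent for 24 h. PTN in the whole conditioned medium was captured on heparin-Sepharose for 16 h at 4°C and eluted in reducing Laemmli buffer. Lysates were run in parallel. Blots were probed with mouse anti-PTN (1:1,000), normalised to β-actin, and quantified by densitometry as percent of untreated (n=3).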

Assay [10] concerns MCF7. As to the kind of experiment: Decrease in pleiotrophin protein expression in human MCF7 cell lysate at 10 uM after 24 hrs by Western blot analysis. It counts as functional, cell-based. Summed up:
as §2

Regarding `C[C@H]1[C@@H](CCCO)O[C@@H]2O[C@]3(C)CC[C@H]4[C@H](C)CC[C@@H]1[C@@]24OO3`, the result in the assay with MCF7 [1] was inactive.

As to `COC(=O)N(CCCCNC(=O)OCCOCCN1C(=O)[C@H](C)[C@@H]2CC[C@@H](C)[C@@H]3CC[C@@]4(C)OO[C@]32[C@H]1O4)CCCNC(=O)OCCOCCN1C(=O)[C@H](C)[C@@H]2CC[C@@H](C)[C@@H]3CC[C@@]4(C)OO[C@]32[C@H]1O4`, in the assay with MCF7 [2], the Activity result is “Dose-dependent effect” and the IC50 came to 999 nM. The Efficacy in the assay on MCF7 [3] worked out at 39%.

For the molecule `C[C@H]1[C@@H](O)O[C@@H]2O[C@@]3(C)CC[C@H]4[C@H](C)CC[C@@H]1[C@@]24OO3` [ARTENIMOL], the Activity in the assay with Chorioallantoic membrane is on record as 2.8%. In the assay on HUVEC [4], the IC50 amounted to 1400 nM. Moreover, the Efficacy in the assay on HUVEC [5] came out at 28%.

Take `COC(=O)N(CCCCN(CCCNC(=O)OCCC[C@H]1O[C@@H]2O[C@@]3(C)CC[C@H]4[C@H](C)CC[C@@H]([C@H]1C)[C@@]24OO3)C(=O)OC)CCCNC(=O)OCCC[C@H]1O[C@@H]2O[C@@]3(C)CC[C@H]4[C@H](C)CC[C@@H]([C@H]1C)[C@@]24OO3`: the Activity in the assay on Chorioallantoic membrane is 22%; in the assay on MCF7 [2], “Dose-dependent effect”. Further, the half-maximal inhibitory concentration (IC50) with MCF7 [2] turned out to be 1000 nM; in the assay on HUVEC [4], 7500 nM. Also, the values for the Efficacy in the assay with MCF7 [3] and in the assay on HUVEC [5] were 70% and 27%, respectively. Also, the outcome with MCF7 [6], in the assay on MCF7 [9] and in the assay with MCF7 [10] was Active. For the same molecule, the outcome with MCF7 [7] and with MCF7 [8] was inactive.

`C[C@H]1[C@@H](CCCOC(=O)NCCCCNC(=O)OCCC[C@H]2O[C@@H]3O[C@@]4(C)CC[C@H]5[C@H](C)CC[C@@H]([C@H]2C)[C@@]35OO4)O[C@@H]2O[C@@]3(C)CC[C@H]4[C@H](C)CC[C@@H]1[C@@]24OO3`: the Activity in the assay with Chorioallantoic membrane was 14.3%; in the assay with MCF7 [2], “Dose-dependent effect”. The figures for the half-inhibitory concentration (IC50) in the assay on MCF7 [2] and with HUVEC [4] were 1000 nM and 3600 nM, respectively. The results for the Efficacy with MCF7 [3] and in the assay with HUVEC [5] were 61% and 27%, respectively. The result with MCF7 [6], in the assay with MCF7 [9] and in the assay on MCF7 [10] was Active. In addition, the outcome in the assay with MCF7 [7] and in the assay with MCF7 [8] was inactive.

As to `C[C@@H]1CC[C@H]2[C@@H](C)C(=O)O[C@@H]3O[C@@]4(C)CC[C@@H]1[C@]32OO4` [ARTEMISININ], the Activity with Chorioallantoic membrane was 6.3%; with MCF7 [2], “Dose-dependent effect”. In addition, the Efficacy amounted to 14% in the assay on MCF7 [3] and 22% in the assay on HUVEC [5]. Besides, the result in the assay with MCF7 [6], with MCF7 [9] and with MCF7 [10] was Active. Also, the outcome in the assay with MCF7 [7] and with MCF7 [8] was inactive. Moreover, the IC50 with HUVEC [4] came out at 1100 nM.

`COC(=O)N(CCCCN(CCCNC(=O)OCCOCCO[C@H]1O[C@@H]2O[C@@]3(C)CC[C@H]4[C@H](C)CC[C@@H]([C@H]1C)[C@@]24OO3)C(=O)OC)CCCNC(=O)OCCOCCO[C@H]1O[C@@H]2O[C@@]3(C)CC[C@H]4[C@H](C)CC[C@@H]([C@H]1C)[C@@]24OO3`: in the assay with MCF7 [2], the Activity result is “Dose-dependent effect” and the IC50 came to 1000 nM. Further, in the assay with MCF7 [3], the Efficacy is listed as 64%.

For the molecule `C[C@@H]1CC[C@H]2[C@@H](C)C(=O)N(CCOCCOC(=O)NCCCCNC(=O)OCCOCCN3C(=O)[C@H](C)[C@@H]4CC[C@@H](C)[C@@H]5CC[C@@]6(C)OO[C@]54[C@H]3O6)[C@@H]3O[C@@]4(C)CC[C@@H]1[C@@]23OO4`, in the assay on MCF7 [2], the Activity result is “Dose-dependent effect”. Further, the half-inhibitory concentration (IC50) came out at 999 nM with MCF7 [2] and 2300 nM with HUVEC [4]. Also, the Efficacy was determined as 52% in the assay with MCF7 [3] and 23% in the assay on HUVEC [5]. The outcome in the assay on MCF7 [6], with MCF7 [9] and in the assay on MCF7 [10] was Active. The result in the assay on MCF7 [7] and in the assay on MCF7 [8] was inactive.

On to `COC(=O)N(CCCCNC(=O)OCCOCCO[C@H]1O[C@@H]2O[C@@]3(C)CC[C@H]4[C@H](C)CC[C@@H]([C@H]1C)[C@@]24OO3)CCCNC(=O)OCCOCCO[C@H]1O[C@@H]2O[C@@]3(C)CC[C@H]4[C@H](C)CC[C@@H]([C@H]1C)[C@@]24OO3`, for which, in the assay on MCF7 [3], the Efficacy was 11.2%.

Regarding `C[C@H]1[C@@H](OCCOCCOC(=O)NCCCCNC(=O)OCCOCCO[C@H]2O[C@@H]3O[C@@]4(C)CC[C@H]5[C@H](C)CC[C@@H]([C@H]2C)[C@@]35OO4)O[C@@H]2O[C@@]3(C)CC[C@H]4[C@H](C)CC[C@@H]1[C@@]24OO3`, in the assay with MCF7 [2], the Activity result was “Dose-dependent effect” and the IC50 was found to be 1000 nM. Also, the Efficacy in the assay on MCF7 [3] is given as 50%.

With `COC(=O)N(CCCCN(CCCNC(=O)OCCOCCN1C(=O)[C@H](C)[C@@H]2CC[C@@H](C)[C@@H]3CC[C@@]4(C)OO[C@]32[C@H]1O4)C(=O)OC)CCCNC(=O)OCCOCCN1C(=O)[C@H](C)[C@@H]2CC[C@@H](C)[C@@H]3CC[C@@]4(C)OO[C@]32[C@H]1O4`, in the assay with MCF7 [2], the Activity entry was “Dose-dependent effect” and the IC50 was 1000 nM. Further, the Efficacy with MCF7 [3] is given as 48%.

On to `COC(=O)N(CCCCNC(=O)OCCC[C@H]1O[C@@H]2O[C@@]3(C)CC[C@H]4[C@H](C)CC[C@@H]([C@H]1C)[C@@]24OO3)CCCNC(=O)OCCC[C@H]1O[C@@H]2O[C@@]3(C)CC[C@H]4[C@H](C)CC[C@@H]([C@H]1C)[C@@]24OO3`, for which the Activity is 12% in the assay with Chorioallantoic membrane and “Dose-dependent effect” in the assay on MCF7 [2]. The IC50 with MCF7 [2] worked out at 1000 nM; with HUVEC [4], 1200 nM. For the same molecule, the Efficacy with MCF7 [3] is reported as 76%; in the assay on HUVEC [5], 35%. For the same molecule, the result in the assay with MCF7 [6], in the assay with MCF7 [7] and with MCF7 [8] was inactive. In addition, the outcome in the assay with MCF7 [9] and with MCF7 [10] was Active.
